Data set [1] addresses Dipeptidyl peptidase 9 (Homo sapiens, UniProt Q86TI2). The data set can be described thus: Inhibition of DPP9 activity.
The target in data set [2] is Dipeptidyl peptidase 8 (Homo sapiens, UniProt Q6V1X1). In words: Inhibition of DPP8 activity.
The nature of data set [3]: Oral bioavailability in rat at 2 mg/kg. In kind it is ADME, organism-based. As to conditions: in vivo. The essentials: (§1)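 Rats received the inhibitor at 1 mg/kg iv and 2 mg/kg po. Values reported are clearance (mL/min/kg), half-life (h), oral AUC normalized to dose (μM h kg mg⁻¹) and oral bioavailability F (%).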
The nature of data set [4]: Clearance in rat at 1 mg/kg, iv or 2 mg/kg, po. As to conditions: in vivo. Type of data set: ADME, organism-based. The essentials: as §1
Data set [5] in a line: Half life in rat at 1 mg/kg, iv or 2 mg/kg, po. As to conditions: in vivo. In kind it is ADME, organism-based. The essentials: as §1

SMILES strings stand for the structures. Where only a bound is given, the exact number is not on record here.

The text below walks through data of ChEMBL document CHEMBL1148001 (Bioorg Med Chem Lett, 2007).

Sequence of Dipeptidyl peptidase 8 (Q6V1X1 whole entry): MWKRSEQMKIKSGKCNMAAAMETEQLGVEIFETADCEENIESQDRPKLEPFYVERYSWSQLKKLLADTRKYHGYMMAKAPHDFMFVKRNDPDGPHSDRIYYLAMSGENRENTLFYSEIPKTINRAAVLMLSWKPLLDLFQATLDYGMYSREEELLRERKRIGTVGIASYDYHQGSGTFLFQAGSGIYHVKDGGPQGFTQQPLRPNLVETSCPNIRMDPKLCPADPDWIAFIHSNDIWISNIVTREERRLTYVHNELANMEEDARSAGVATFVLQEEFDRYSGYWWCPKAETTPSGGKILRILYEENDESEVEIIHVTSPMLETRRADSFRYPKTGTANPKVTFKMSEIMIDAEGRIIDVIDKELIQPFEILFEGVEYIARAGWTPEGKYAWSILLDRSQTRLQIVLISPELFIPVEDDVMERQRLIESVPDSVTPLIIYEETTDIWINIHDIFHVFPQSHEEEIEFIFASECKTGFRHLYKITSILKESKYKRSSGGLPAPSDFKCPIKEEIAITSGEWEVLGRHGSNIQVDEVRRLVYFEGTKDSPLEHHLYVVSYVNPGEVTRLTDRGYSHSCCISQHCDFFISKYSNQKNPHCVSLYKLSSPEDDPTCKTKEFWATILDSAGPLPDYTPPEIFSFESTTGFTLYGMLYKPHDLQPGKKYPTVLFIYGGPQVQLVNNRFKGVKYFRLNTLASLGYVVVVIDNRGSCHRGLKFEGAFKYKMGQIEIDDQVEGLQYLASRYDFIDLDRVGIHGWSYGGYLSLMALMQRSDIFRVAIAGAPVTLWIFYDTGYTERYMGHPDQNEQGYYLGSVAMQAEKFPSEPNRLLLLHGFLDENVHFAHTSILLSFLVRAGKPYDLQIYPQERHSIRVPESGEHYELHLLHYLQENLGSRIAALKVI
Sequence of Dipeptidyl peptidase 9 (Q86TI2 whole entry): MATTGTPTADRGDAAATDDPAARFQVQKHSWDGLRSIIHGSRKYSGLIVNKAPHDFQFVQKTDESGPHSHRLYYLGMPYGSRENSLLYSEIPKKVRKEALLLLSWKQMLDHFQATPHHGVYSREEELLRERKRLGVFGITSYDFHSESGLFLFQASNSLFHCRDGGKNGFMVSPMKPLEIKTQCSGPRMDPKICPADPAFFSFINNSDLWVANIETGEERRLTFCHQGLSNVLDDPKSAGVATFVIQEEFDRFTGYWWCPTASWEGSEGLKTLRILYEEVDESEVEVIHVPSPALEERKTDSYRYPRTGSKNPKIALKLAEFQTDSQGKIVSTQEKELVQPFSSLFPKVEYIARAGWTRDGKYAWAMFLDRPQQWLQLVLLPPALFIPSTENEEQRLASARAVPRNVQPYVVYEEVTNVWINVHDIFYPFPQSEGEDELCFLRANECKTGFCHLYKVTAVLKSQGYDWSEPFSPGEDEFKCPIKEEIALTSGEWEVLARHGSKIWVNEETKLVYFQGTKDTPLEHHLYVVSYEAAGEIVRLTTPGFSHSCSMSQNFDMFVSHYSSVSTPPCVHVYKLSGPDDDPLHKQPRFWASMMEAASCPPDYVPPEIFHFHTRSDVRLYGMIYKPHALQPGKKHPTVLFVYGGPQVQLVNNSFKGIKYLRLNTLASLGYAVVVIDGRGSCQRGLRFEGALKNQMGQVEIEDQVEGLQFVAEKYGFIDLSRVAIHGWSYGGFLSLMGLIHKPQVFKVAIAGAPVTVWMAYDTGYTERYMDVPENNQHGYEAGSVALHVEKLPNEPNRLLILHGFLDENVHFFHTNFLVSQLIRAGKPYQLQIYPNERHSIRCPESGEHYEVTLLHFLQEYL

In general, IC50 refers to the concentration that inhibits the measured activity by half. Read a high IC50 as a need for much substance. With `N[C@@H](CC(=O)N1CCn2c(nnc2C(F)(F)F)C1)Cc1cccc(F)c1`, the IC50 in data set [1] and in data set [2] was more than 100 µM each time.

For the molecule `N[C@@H](CC(=O)N1CCn2c(nnc2C(F)(F)F)C1)Cc1cc(Cl)ccc1Cl`, the IC50 in data set [1] and in data set [2] was more than 100 µM throughout.

A word on the bioavailability: it is the share of a dose that reaches the circulation, judged against a reference dose that is usually intravenous. Low values mean poor availability, high ones good availability. As usually defined, the half-life is how long it takes for the measured level to halve. High values mean slow loss, low ones fast loss. As to `N[C@@H](CC(=O)N1CCn2c(nnc2C(F)(F)F)C1)Cc1cc(F)c(Cl)cc1F`, in data set [3], the bioavailability was 54%. The clearance in data set [4] is 58 mL/min/kg. This molecule also showed an IC50 in data set [1] of more than 100 µM. In data set [5], this molecule showed a half-life of 126 min.

Consider `N[C@@H](CC(=O)N1CCn2c(nnc2C(F)(F)F)C1)Cc1cc(F)c(F)cc1Cl`, for which, in data set [3], the bioavailability was found to be 47%. Also, the clearance in data set [4] was 78 mL/min/kg. Further, the IC50 in data set [1] and in data set [2] was more than 100 µM throughout. This molecule also gave a half-life in data set [5] of 102 min.

`N[C@@H](CC(=O)N1CCn2c(nnc2-c2ccc(F)cc2)C1)Cc1cc(F)ccc1F` yielded an IC50 in data set [1] of more than 100 µM.

The molecule `N[C@@H](CC(=O)N1CCn2c(nnc2-c2ccncc2)C1)Cc1cc(F)ccc1F` gave an IC50 in data set [1] of 84 µM.

Consider `N[C@@H](CC(=O)N1CCn2c(CO)nnc2C1)Cc1cc(F)ccc1F`, for which the IC50 in data set [1] and in data set [2] was more than 100 µM throughout.

Turning to `CCc1nnc2n1CCN(C(=O)C[C@H](N)Cc1cc(F)c(F)cc1F)C2`, the bioavailability in data set [3] came out at 2%. This molecule had a clearance in data set [4] of 70 mL/min/kg. Moreover, in data set [1], the IC50 is more than 100 µM.

The molecule `CCOC(=O)c1nnc2n1CCN(C(=O)C[C@H](N)Cc1cc(F)c(F)cc1F)C2` returned a 50% inhibitory concentration (IC50) in data set [2] of 22 µM.

`CC(C)(C)NC(=O)c1nnc2n1CCN(C(=O)C[C@H](N)Cc1cc(F)c(F)cc1F)C2` had an IC50 in data set [1] of more than 100 µM.

Molecule `N[C@@H](CC(=O)N1CCn2c(nnc2C(F)(F)F)C1)Cc1ccc(Cl)cc1Cl` gave a bioavailability in data set [3] of 36%. In data set [4], this molecule came in with a clearance of 98 mL/min/kg. The half-life in data set [5] is 156 min.

The molecule `N[C@@H](CC(=O)N1CCn2c(nnc2C(F)(F)F)C1)Cc1ccc(F)cc1` showed an IC50 in data set [1] of more than 100 µM.

As for `N[C@@H](CC(=O)N1CCn2c(nnc2C(F)(F)F)C1)Cc1cccc(C(F)(F)F)c1`, the IC50 in data set [1] and in data set [2] was more than 100 µM each time.

Turning to `N[C@@H](CC(=O)N1CCn2c(nnc2C(F)(F)F)C1)Cc1cccc(Cl)c1`, the IC50 in data set [1] and in data set [2] was more than 100 µM throughout.

In the case of `N[C@@H](CC(=O)N1CCn2c(nnc2C(F)(F)F)C1)Cc1cc(F)cc(F)c1F`, the IC50 in data set [1] and in data set [2] was more than 100 µM throughout.

On to `N[C@@H](CC(=O)N1CCn2c(nnc2C(F)(F)F)C1)Cc1ccc(C(F)(F)F)cc1`, for which the IC50 in data set [1] and in data set [2] was more than 100 µM each time.

Turning to `N[C@@H](CC(=O)N1CCn2c(nnc2C(F)(F)F)C1)Cc1ccccc1Cl`, the IC50 in data set [1] and in data set [2] was more than 100 µM each time.

Take `N[C@@H](CC(=O)N1CCn2c(nnc2C(F)(F)F)C1)Cc1ccc(Cl)c(Cl)c1`: the IC50 in data set [1] and in data set [2] was more than 100 µM in each case.

Molecule `N[C@@H](CC(=O)N1CCn2c(nnc2C(F)(F)F)C1)Cc1ccccc1F` returned an IC50 in data set [1] of more than 100 µM.

`N[C@@H](CC(=O)N1CCn2c(nnc2C(F)(F)F)C1)Cc1ccc(F)cc1F`: in data set [1], the half-inhibitory concentration (IC50) was more than 100 µM.

`N[C@@H](CC(=O)N1CCn2c(nnc2-c2ccc(F)cc2F)C1)Cc1cc(F)ccc1F` gave an IC50 in data set [1] of 58 µM.

As for `CCOC(=O)c1nnc2n1CCN(C(=O)C[C@H](N)Cc1cc(F)ccc1F)C2`, in data set [1], the IC50 came to 78 µM.

`N[C@@H](CC(=O)N1CCn2c(nnc2C2CC2)C1)Cc1cc(F)c(F)cc1F` came in with a bioavailability in data set [3] of 3%. In data set [4], this molecule yielded a clearance of 68 mL/min/kg. Also, the IC50 in data set [1] was more than 100 µM. In data set [5], the half-life is 108 min.

`N[C@@H](CC(=O)N1CCn2c(nnc2C(F)F)C1)Cc1cc(F)c(F)cc1F` registered a bioavailability in data set [3] of 39%. This molecule also showed a clearance in data set [4] of 66 mL/min/kg. This molecule came in with an IC50 in data set [1] of more than 100 µM. Also, the half-life in data set [5] was 78 min.

`N[C@@H](CC(=O)N1CCn2c(nnc2C(F)(F)F)C1)Cc1c(F)ccc(F)c1F`: the IC50 in data set [1] and in data set [2] was more than 100 µM each time.

For the molecule `N[C@@H](CC(=O)N1CCn2c(nnc2C(F)(F)F)C1)Cc1c(F)cc(F)cc1F`, the IC50 in data set [1] and in data set [2] was more than 100 µM in each case.

Consider `N[C@@H](CC(=O)N1CCn2c(nnc2C(F)(F)F)C1)Cc1c(F)c(F)c(F)c(F)c1F`, for which the IC50 in data set [1] and in data set [2] was more than 100 µM throughout.

Turning to `N[C@@H](CC(=O)N1CCn2c(nnc2C(F)(F)F)C1)Cc1ccccc1C(F)(F)F`, the IC50 in data set [1] and in data set [2] was more than 100 µM in each case.

Take `N[C@@H](CC(=O)N1CCn2c(nnc2C(F)(F)F)C1)Cc1cc(Cl)ccc1F`: the bioavailability in data set [3] was 43%. This molecule had a clearance in data set [4] of 99 mL/min/kg. The molecule also showed an IC50 in data set [2] of more than 100 µM. This molecule also showed a half-life in data set [5] of 102 min.

Consider `N[C@@H](CC(=O)N1CCn2c(nnc2C(F)(F)F)C1)Cc1cc(F)c(F)cc1F` [SITAGLIPTIN], for which the bioavailability in data set [3] worked out at 76%. This molecule also returned a clearance in data set [4] of 60 mL/min/kg.
